≈ marks a conversion by molar mass, not a printed value.

For twelve compounds, IC50, EC50 and solubility results are on record in ChEMBL document CHEMBL1932924, “Design, synthesis, and biological evaluation of 4-phenylpyrrole derivatives as novel androgen receptor antagonists” (Bioorg Med Chem, 2012).

The target in data set [1] is T1, Androgen receptor (Homo sapiens, UniProt P10275).
T1 sequence (P10275 whole entry): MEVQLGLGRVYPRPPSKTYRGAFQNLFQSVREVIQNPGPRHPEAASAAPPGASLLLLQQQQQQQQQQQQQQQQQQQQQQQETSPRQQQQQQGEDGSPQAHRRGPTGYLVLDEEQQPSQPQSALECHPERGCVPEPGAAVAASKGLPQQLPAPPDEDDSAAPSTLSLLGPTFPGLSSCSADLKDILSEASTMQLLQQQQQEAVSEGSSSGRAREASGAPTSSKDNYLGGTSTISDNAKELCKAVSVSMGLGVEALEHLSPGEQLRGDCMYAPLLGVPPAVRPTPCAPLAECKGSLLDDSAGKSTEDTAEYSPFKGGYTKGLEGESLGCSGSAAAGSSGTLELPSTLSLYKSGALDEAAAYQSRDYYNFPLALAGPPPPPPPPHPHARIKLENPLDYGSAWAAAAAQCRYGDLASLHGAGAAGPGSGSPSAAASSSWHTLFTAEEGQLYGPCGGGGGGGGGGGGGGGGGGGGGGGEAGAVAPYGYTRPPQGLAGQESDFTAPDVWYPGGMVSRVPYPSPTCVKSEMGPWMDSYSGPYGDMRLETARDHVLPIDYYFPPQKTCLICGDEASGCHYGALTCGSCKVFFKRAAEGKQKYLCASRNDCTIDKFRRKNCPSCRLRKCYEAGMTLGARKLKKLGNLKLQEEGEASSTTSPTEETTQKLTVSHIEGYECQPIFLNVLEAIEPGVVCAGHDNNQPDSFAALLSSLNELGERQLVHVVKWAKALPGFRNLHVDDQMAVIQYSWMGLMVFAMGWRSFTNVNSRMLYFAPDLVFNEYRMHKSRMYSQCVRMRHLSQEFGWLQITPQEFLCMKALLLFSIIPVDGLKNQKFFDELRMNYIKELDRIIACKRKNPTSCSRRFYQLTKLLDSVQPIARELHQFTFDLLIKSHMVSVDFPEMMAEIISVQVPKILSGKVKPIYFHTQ
The experiment in a line: Displacement of [17-alpha-methyl-3H]-mibolerone from human androgen receptor expressed in HEK293 derived FreeStyle293F cells after 3 hrs. The format is cell-based.

The target in data set [2] is T2, Androgen receptor (Homo sapiens, UniProt P10275, T878A). The experiment in a line: Displacement of [17-alpha-methyl-3H]-mibolerone from human androgen receptor T877A mutant expressed in HEK293 derived FreeStyle293F cells after 3 hrs. It counts as cell-based.
The target of data set [3] is T1, Androgen receptor. The experiment in a line: Antagonist activity at human androgen receptor expressed in COS7 cells assessed as inhibition of DHT-induced luciferase activity after 24 hrs by reporter gene assay. The format is functional, cell-based, COS-7. (In general: In a reporter assay the amount or activity of a reporter protein is the signal.)
For data set [4], the target named is T2, Androgen receptor. The data set can be described thus: Antagonist activity at human androgen receptor T877A mutant expressed in COS7 cells assessed as inhibition of DHT-induced luciferase activity after 24 hrs by reporter gene assay. It counts as functional, cell-based, COS-7.
In data set [5] the target is T3, Androgen receptor (Homo sapiens, UniProt P10275, W742C). The data set can be described thus: Antagonist activity at human androgen receptor W741C mutant expressed in COS7 cells assessed as inhibition of DHT-induced luciferase activity after 24 hrs by reporter gene assay. It counts as functional, cell-based, COS-7.
Data set [6] deals with T1, Androgen receptor. The experiment in a line: Agonist activity at human androgen receptor expressed in COS7 cells assessed as luciferase activity after 24 hrs by reporter gene assay. The format is functional, cell-based, COS-7.
The target in data set [7] is T2, Androgen receptor. The experiment in a line: Agonist activity at human androgen receptor T877A mutant expressed in COS7 cells assessed as luciferase activity after 24 hrs by reporter gene assay. It counts as functional, cell-based, COS-7.
Data set [8] addresses T3, Androgen receptor. The experiment in a line: Agonist activity at human androgen receptor W741C mutant expressed in COS7 cells assessed as luciferase activity after 24 hrs by reporter gene assay. The format is functional, cell-based, COS-7.
Data set [9] can be described thus: Solubility in aqueous buffer solution at pH 6.8. The format is physicochemical. The gist of the method:
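DMSO stock added to aqueous buffer at pH 6.8 and incubated. Precipitate removed by filtration; filtrate concentration measured by HPLC.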

T2 sequence (P10275 whole entry T878A): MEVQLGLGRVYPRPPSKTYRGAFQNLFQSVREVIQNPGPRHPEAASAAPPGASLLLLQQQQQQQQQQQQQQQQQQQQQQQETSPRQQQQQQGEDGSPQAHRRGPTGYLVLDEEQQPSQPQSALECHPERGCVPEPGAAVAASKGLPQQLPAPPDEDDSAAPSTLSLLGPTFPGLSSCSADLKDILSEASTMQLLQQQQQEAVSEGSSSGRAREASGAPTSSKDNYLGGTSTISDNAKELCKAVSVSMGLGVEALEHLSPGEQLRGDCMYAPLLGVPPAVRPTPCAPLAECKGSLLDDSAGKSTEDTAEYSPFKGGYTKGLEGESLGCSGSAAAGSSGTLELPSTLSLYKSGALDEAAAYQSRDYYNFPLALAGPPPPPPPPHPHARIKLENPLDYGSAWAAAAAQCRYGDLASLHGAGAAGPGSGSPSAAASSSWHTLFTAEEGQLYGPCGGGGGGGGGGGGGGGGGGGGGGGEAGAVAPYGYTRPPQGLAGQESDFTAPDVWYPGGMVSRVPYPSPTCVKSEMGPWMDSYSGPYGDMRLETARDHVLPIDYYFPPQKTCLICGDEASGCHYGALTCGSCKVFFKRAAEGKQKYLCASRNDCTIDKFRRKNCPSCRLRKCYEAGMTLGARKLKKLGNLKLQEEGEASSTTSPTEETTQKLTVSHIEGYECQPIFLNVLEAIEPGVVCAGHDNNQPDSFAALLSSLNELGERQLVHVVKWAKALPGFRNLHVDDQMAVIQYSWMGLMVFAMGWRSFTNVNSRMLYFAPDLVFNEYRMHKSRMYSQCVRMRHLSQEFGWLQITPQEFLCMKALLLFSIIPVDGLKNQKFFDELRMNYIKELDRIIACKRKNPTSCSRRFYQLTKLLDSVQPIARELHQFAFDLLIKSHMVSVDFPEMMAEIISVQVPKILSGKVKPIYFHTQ
T3 sequence (P10275 whole entry W742C): as the sequence (P10275 whole entry T878A) above, with W742C, A878T counted along it

Take `Cc1c(C#N)c(-c2ccc(C#N)cc2)c(C)n1Cc1ccc(Cl)nc1`: the IC50 on Androgen receptor [1] amounted to 9 nM; at Androgen receptor [2] it was 24 nM; on Androgen receptor [3] it was 45 nM; on Androgen receptor [4] it was 100 nM; on Androgen receptor [5], 910 nM. Also, the EC50 on Androgen receptor [6], at Androgen receptor [7] and at Androgen receptor [8] was over 10000 nM throughout. The solubility in data set [9] was determined as 0.83 µg/mL (≈ 2.39 µM).

As to `COC(=O)c1c(-c2ccc(C#N)c(C(F)(F)F)c2)c(C)n(Cc2ccccc2)c1C`, the IC50 at Androgen receptor [1] is 3.9 nM; on Androgen receptor [2], 4.7 nM; on Androgen receptor [3], 320 nM; at Androgen receptor [4], 690 nM; on Androgen receptor [5], 3300 nM. Further, the EC50 on Androgen receptor [6] was over 10000 nM; on Androgen receptor [7] it was 5400 nM; at Androgen receptor [8] it was over 10000 nM.

For `Cc1c(-c2ccc(C#N)cc2)c(C#N)cn1Cc1cnc(Cl)c(CO)c1`, the 50% inhibitory concentration (IC50) on Androgen receptor [1] is 490 nM; at Androgen receptor [2] it was 1100 nM; on Androgen receptor [3] it was 320 nM; at Androgen receptor [4], 810 nM; at Androgen receptor [5], 1400 nM. Moreover, the EC50 at Androgen receptor [6], at Androgen receptor [7] and on Androgen receptor [8] was over 10000 nM throughout.

With `Cc1c(C(=O)O)c(-c2ccc([N+](=O)[O-])cc2)c(C)n1Cc1ccccc1`, the IC50 is 620 nM on Androgen receptor [1]; 190 nM on Androgen receptor [2]; 8700 nM on Androgen receptor [3]; 6500 nM at Androgen receptor [4]; over 10000 nM on Androgen receptor [5]. For the same compound, the EC50 at Androgen receptor [6], on Androgen receptor [7] and on Androgen receptor [8] was over 10000 nM each time.

On to `Cc1c(C#N)c(-c2ccc(C#N)cc2)c(C)n1Cc1cncc(CO)c1`, for which the concentration for half-maximal inhibition (IC50) on Androgen receptor [1] amounted to 14 nM; on Androgen receptor [2] it was 150 nM; on Androgen receptor [3], 100 nM; at Androgen receptor [4], 440 nM; on Androgen receptor [5] it was 600 nM. Moreover, the 50% effective concentration (EC50) at Androgen receptor [6], at Androgen receptor [7] and on Androgen receptor [8] was over 10000 nM each time. The concentration in solution in data set [9] (solubility) was 3.5 µg/mL (≈ 10.2 µM).

Turning to `Cc1c(C#N)c(-c2ccc(C#N)cc2)c(C)n1Cc1ccccc1`, the IC50 on Androgen receptor [1] stood at 1.4 nM; at Androgen receptor [2] it was 3 nM; at Androgen receptor [3] it was 40 nM; at Androgen receptor [4], 41 nM; at Androgen receptor [5], 380 nM. Also, the concentration for a half-maximal effect (EC50) at Androgen receptor [6], on Androgen receptor [7] and at Androgen receptor [8] was over 10000 nM throughout. The solubility in [9] came to 0.35 µg/mL (≈ 1.12 µM).

Regarding `Cc1c(C#N)c(-c2ccc(C#N)cc2)cn1Cc1cnc(Cl)c(CO)c1`, the IC50 at Androgen receptor [1] worked out at 78 nM; at Androgen receptor [2], 160 nM; on Androgen receptor [3], 170 nM; on Androgen receptor [4], 910 nM; on Androgen receptor [5] it was 760 nM. The EC50 on Androgen receptor [6], on Androgen receptor [7] and on Androgen receptor [8] was over 10000 nM throughout.

In the case of `Cc1c(C#N)c(-c2ccc(C#N)cc2)c(C)n1Cc1cccnc1`, the IC50 at Androgen receptor [1] stood at 3.4 nM; on Androgen receptor [2], 23 nM; at Androgen receptor [3], 65 nM; at Androgen receptor [4] it was 190 nM; at Androgen receptor [5], 180 nM. Further, the EC50 was 2200 nM at Androgen receptor [6], over 10000 nM on Androgen receptor [7] and 3600 nM at Androgen receptor [8]. Moreover, the concentration in solution in data set [9] (solubility) came to 5.1 µg/mL (≈ 16.3 µM).

As for `CCOC(=O)c1c(-c2ccc([N+](=O)[O-])cc2)c(C)n(Cc2ccccc2)c1C`, the IC50 at Androgen receptor [1] came to 5.5 nM; at Androgen receptor [2] it was 5.2 nM; on Androgen receptor [3], 340 nM; at Androgen receptor [4] it was 160 nM; at Androgen receptor [5] it was 3200 nM. The EC50 at Androgen receptor [6], at Androgen receptor [7] and on Androgen receptor [8] was over 10000 nM throughout.

Take `CCOC(=O)c1c(-c2ccc([N+](=O)[O-])cc2)c(C)n(-c2ccccc2)c1C`: the half-maximal inhibitory concentration (IC50) was 550 nM on Androgen receptor [1]; 220 nM at Androgen receptor [2]; 4300 nM at Androgen receptor [3]; 2100 nM at Androgen receptor [4]; over 10000 nM on Androgen receptor [5]. Moreover, the EC50 at Androgen receptor [6], on Androgen receptor [7] and on Androgen receptor [8] was over 10000 nM throughout.

On to `Cc1c(CO)c(-c2ccc([N+](=O)[O-])cc2)c(C)n1Cc1ccccc1`, for which the IC50 at Androgen receptor [1] is 300 nM; on Androgen receptor [2] it was 92 nM; at Androgen receptor [3], 3800 nM; at Androgen receptor [4] it was 660 nM; on Androgen receptor [5], over 10000 nM. The EC50 at Androgen receptor [6], at Androgen receptor [7] and at Androgen receptor [8] was over 10000 nM each time.

For `CC(=O)c1c(-c2ccc([N+](=O)[O-])cc2)c(C)n(Cc2ccccc2)c1C`, the IC50 at Androgen receptor [1] amounted to 390 nM; at Androgen receptor [2], 130 nM; at Androgen receptor [3] it was 4600 nM; at Androgen receptor [4], 900 nM; on Androgen receptor [5], 6500 nM. Further, the 50% effective concentration (EC50) at Androgen receptor [6], at Androgen receptor [7] and at Androgen receptor [8] was over 10000 nM each time.

As usually defined, the IC50 is the concentration at which inhibition is half-maximal. One may read the EC50 as the concentration needed to bring the measured effect to its halfway point. What is called solubility is the dissolved amount per volume that the medium holds. Read a high solubility as a readily soluble substance.
